Yeast life ext: extends the lifespan of yeast; S. cerevisiae growth with nicotinamide, OD615; deaD strain in restrictive glucose medium; inhibition of the nicotinamide effect, % at 10 µM; actives 0.68% (n = 130,000);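 active means inhibition above a set limit, placed 3 SD over the median of all compounds, cut at about 26% in these data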;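 further: 0% = nicotinamide-treated wells and 100% = cells grown without nicotinamide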
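Material: Modified budding yeast, DeaD strain | Medium: Restrictive glucose medium | Probe or stimulus: 1.5 mM nicotinamide | Dosing: Single dose 10 µM compound, 0.25% DMSO | Times: 48 h at 30 °C | Technique: OD615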
Efa HMGR inh: blocks class II HMG-CoA reductase of Enterococcus faecalis; inhibition, % at 10 µM; actives 0.41% (n = 190,000); AID 1066; purified E. faecalis HMGR, NADPH absorbance 340 nm kinetic;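 active means inhibition above a set limit, the median over all tested compounds plus 3 SD, cut at about 9.5% in these data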;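 further: enzyme runs in reverse so mevalonate oxidation gives rising NADPH absorbance; 0% = complete reaction with DMSO and 100% = background rate lacking mevalonate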
BB579 growth dn: yeast BB579 growth reduction in restrictive medium; S. cerevisiae BB579 growth, OD615, 48 h; inhibition, % at 10 µM; actives 0.51% (n = 140,000);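 active means inhibition above a set limit, 3 SD over the mean compound inhibition, cut at about 44% in these data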
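System: Saccharomyces cerevisiae DeaD strain BB579, replicative lifespan model yeast | Buffer or medium: Restrictive glucose-based CSMM-D medium | Times: 4 h preincubation and 48 h exposure at 30 °C | Detection: OD615 turbidity measurement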
sdo1 growth: restores growth of sdo1-depleted yeast; S. cerevisiae sdo1-depleted JHY4D growth rescue, OD600 30 h; active compounds read high; pdr5 snq2 efflux-pump mutant strain; z-score at 10 µM; actives 0.21% (n = 140,000); AID 817;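 active means z-score above 3 at both the 24 hr and the 30 hr optical density reads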;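 further: z-score against mean and SD of all compound wells on the same plate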
* marks the source's active call; other numbers are inactive results; . = no result shown; [ ] = dose if it differs, or a comment. Most compounds without a hit are left out; they make up all but 1.3% or so of the library.

SMILES	Yeast life ext	Efa HMGR inh	BB579 growth dn	sdo1 growth
Cc1ccc(NC(=O)C(=O)NNC(=O)c2cccs2)cc1	.	10.3*	.	.
CCSC1=NSC2=NC(=O)/C(=C\c3coc4ccccc4c3=O)C(=N)N12	38.2*	-1.8	-15.9	0.29
CN1CCN(CC(=O)Nc2ccc(Cl)cc2Cl)CC1	40.0*	0.8	-25.1	0.08
COCCN1C(=O)N[C@@H](c2ccccc2)C(C(C)=O)=C1C	2.4	-5.9	-36.2	0.42
C=CCOc1ccc(Br)cc1CNCC	.	-0.9	.	.
O=C(OCn1ncc(Br)c(Br)c1=O)c1ccc(F)cc1	-11.4	0.2	91.2*	-2.75
COc1ccc2c(c1OC)C(=O)OC2Nc1ncccc1C (centres undefined)	6.5	-3.9	-11.5	0.22
CCOC(=O)Cc1csc(NC(=O)/C=C/c2ccc(OC)cc2)n1	.	-6.7	.	.
COC(=O)/C(=C/Nc1ccccc1)[N+](=O)[O-]	-6.2	-8.9	-42.5	2.51
COC(=O)c1sc(S(=O)(=O)Nc2ccc(Br)cc2)c(C(=O)OC)c1C	41.9*	0.4	-12.2	-0.83
O=[N+]([O-])c1cc(S(=O)(=O)N2CCCCCC2)ccc1F	66.3*	-5.5	-7.4	-0.84
COc1ccc(NC(=O)c2cncc(Br)c2)c(S(=O)(=O)N2CCOCC2)c1	0.5	11.4*	-6.2	-0.35
O=C(NNC(=O)C(c1ccccc1)c1ccccc1)c1ccccn1	28.6*	-0.9	-29.0	0.65
Cc1c(NC(=O)COC(=O)C2(c3ccc(F)cc3)CCCC2)c(=O)n(-c2ccccc2)n1C	.	-9.2	.	.
Cc1cc(C)cc(CC2CC(=O)N(c3ccc(Cl)cn3)C2=O)c1 (centres undefined)	42.8*	-6.3	-24.7	-0.8
Cc1cc(C)cc(-n2c3nc4ccccc4nc3c3c(=O)n(Cc4ccco4)cnc32)c1	-20.0	17.2*	-51.1	-0.65
O=C(O)CCn1cc(/C=C/C(=O)c2ccc(Cl)cc2)c(-c2ccc(Br)cc2)n1	-9.6	-12.7	52.3*	0.57
Fc1ccccc1NC(=S)N(CCCN1CCOCC1)Cc1cccnc1	.	-2.3	.	.
Cc1ccccc1OCCC(=O)OCC(=O)Nc1cc(S(=O)(=O)N2CCOCC2)ccc1Cl	.	13.4*	.	.
O=C(Nc1ccncc1)c1cn(-c2ccccc2)nc1-c1cccs1	-11.9	13.4*	-15.4	-2.41
O=C(OCn1ncc(Br)c(Br)c1=O)c1ccccc1Cl	23.0	-1.3	72.8*	-2.19
COc1ccc(N2C(=O)CC(N3CCN(S(=O)(=O)c4ccc(Cl)cc4)CC3)C2=O)cc1 (centres undefined)	.	9.6*	.	.
O=C(Nc1ccc2c(c1)C(=O)N(CC1CCCO1)C2=O)c1ccccc1Br (centres undefined)	-9.1	12.0*	-18.4	-0.05
CC1(C)CC2c3cccc(C(=O)O)c3C(=O)N2c2c1ccc1ccccc21 (centres undefined)	47.9*	-4.8	-21.2	-0.52
O=C1CCC(C(=O)N2CCC(CO)(Cc3ccc(Cl)cc3)CC2)=NN1	.	4.2	.	.
SMILES	Yeast life ext	Efa HMGR inh	BB579 growth dn	sdo1 growth
Cc1ccc(NC(=O)C2C(=O)N(C)c3ccccc32)cc1 (centres undefined)	27.9*	-5.0	-23.0	1.03
Cc1nc2c([nH]1)C1(CCN(Cc3ccccc3)CC1)C(C#N)=C(N)O2	-8.6	17.3*	-21.9	0.2
O=C(/C=C/NNC(=O)c1cccc(Br)c1)c1cccc(Br)c1	27.5*	-0.3	-108.8	0.49
C=CCSc1nnc(CC(OC)OC)n1-c1ccccc1	.	-1.6	.	.
CCOC(=O)CC(NC(=O)CCc1c(C)nc2ncnn2c1C)c1ccc(C)cc1 (centres undefined)	.	-1.0	.	.
CC1CCCN(c2ccc(C(=O)Nc3cccnc3)cc2[N+](=O)[O-])C1 (centres undefined)	.	-2.9	.	.
CCN(CC)C(=O)C(=O)c1cccn1-c1c(Cl)cccc1C#N	.	0.3	.	.
COc1ccccc1NC(=O)Cn1cnc2c(cnn2-c2ccccc2)c1=O	-18.6	11.6*	-39.1	-0.4
Cc1ccc(S(=O)(=O)NCC(=O)OCC(=O)NC(=O)NC2CCCC2)cc1	.	-7.2	.	.
O=C(CS(=O)(=O)c1c[nH]c2ccccc12)N1CCc2ccccc21	.	-0.2	.	.
Cc1cc(C)n2c(Br)c(CSc3nc4ccccc4s3)nc2n1	8.8	-0.6	-70.1	-1.98
O=C(CC(=O)NN=C1CCCCCC1)NCc1cccnc1	.	14.7*	.	.
CC(C)(C)n1nnnc1SCC(=O)Nc1nn(-c2ccccc2)nc1C(N)=O	.	10.0*	.	.
Cc1cccc(N=Nc2ccc(O)c3ncccc23)c1	-2.5	-1.1	90.5*	-1.17
OC(CNCC1CCCO1)Cn1c2ccc(Cl)cc2c2cc(Cl)ccc21 (centres undefined)	-33.3	1.8	-65.9	-3.1
COC(=O)C1(c2ccccc2)NC(c2cccs2)C2C(=O)N(c3ccccc3)C(=O)C21 (centres undefined)	.	7.1	-14.2	0.05
Oc1c(C(Nc2ccccn2)c2cccnc2)cc(Cl)c2cccnc12 (centres undefined)	27.6*	-0.2	-7.6	-0.84
Oc1c(C=NCc2ccccc2)sc2ccccc12	.	-0.3	.	.
CCOC(=O)CCCNC(=O)COc1ccccc1C#N	65.7*	0.4	-10.5	0.31
CCCCC(C)(O)C/C=C/[C@H]1[C@H](O)CC(=O)[C@@H]1CCCCCCC(=O)OC (some centres undefined)	31.6*	-3.6	-38.8	0.2
Cc1ccc(C(=O)C2CCOC(C)(C)C2)cc1 (centres undefined)	.	-4.5	.	.
CC1CC2c3cccc(C(=O)O)c3C(=O)N2c2ccc(Cl)cc21 (centres undefined)	.	-2.9	.	.
Cc1c(N=Cc2cc(Br)cc(Br)c2O)cccc1C(=O)O	-12.6	-0.3	98.0*	-0.64
CCOC(=O)C1C(=O)NC(SCC(=O)OC)=C(C#N)C1c1ccccc1OCC (centres undefined)	-3.1	-0.1	-30.4	-0.06
CCOc1cc(Br)c(Br)c(C=Nc2ccc(NC(C)=O)cc2)c1O	48.9*	-6.6	-13.0	-0.37
SMILES	Yeast life ext	Efa HMGR inh	BB579 growth dn	sdo1 growth
COc1cc2c(cc1OC)CN(Cc1cc(OC)c(O)c(OC)c1)CC2	.	3.3	.	.
CC(C(=O)N1CCc2ccccc21)N1CCc2ccccc2C1 (centres undefined)	.	5.1	-41.2	0.53
O=C(Cn1cc(C(=O)C(F)(F)F)c2cc(Br)ccc21)N1CCOCC1	.	-4.5	.	.
CN(C)/N=C/c1ccc(P(c2ccc(/C=N/N(C)C)o2)c2ccc(/C=N/N(C)C)o2)o1	.	-3.6	.	.
CCn1c(/C=N/c2nc3ccccc3n2C)nc2ccccc21	34.5*	-5.0	1.3	0.45
Cc1cc(C)nc(SCNC(=O)c2ccccc2)n1	.	11.2*	-25.3	-0.05
CC1=C(C)CC(C(=O)c2ccc(C)cc2)C(C(=O)O)C1 (centres undefined)	30.4*	-5.1	-9.8	-0.64
CC(C)N=C(NS(=O)(=O)c1ccccc1)C(Cl)(Cl)Cl	39.6*	4.2	-27.6	-1.76
O=C(O)c1cccc(N/N=C/c2cc(Br)cc(Br)c2O)c1	2.3	4.9	-41.3	-0.27
CC(C)N(Cc1nc(-c2ccc(Cl)cc2)no1)Cc1nccn1C	.	-9.4	.	.
Cc1ccc(C(=O)NCC(=O)N/N=C/c2cccs2)cc1C	.	2.9	.	.
CNC(=O)COc1ncnc2sccc12	-13.6	1.4	-15.5	-0.43
CCOC(=O)c1c(C)oc2c1c(C(c1cccnc1)N1CCCCC1)c(O)c1ccccc12 (centres undefined)	50.2*	-0.3	-35.3	-3.16
CC1(C)COC2(OC1)C(=O)Nc1ccccc12	.	-3.7	.	.
Cc1ccc(C(C[N+](=O)[O-])c2c(-c3ccccc3O)[nH][nH]c2=O)cc1 (centres undefined)	11.2	2.9	23.8	-1.57

Compound activity from PubChem.
